Laboratory results from ChEMBL document CHEMBL1240470, “Synthesis and evaluation of some novel dibenzo[b,d]furan carboxylic acids as potential anti-diabetic agents” (Eur J Med Chem, 2010).
pIC50, pKi: −log10 of the molar value. Calls of active or inactive are those of the source. The rule behind the calls is not given here.

Experiments:
[1] = target: T1, Tyrosine-protein phosphatase non-receptor type 2 (Homo sapiens, UniProt P17706); experiment: Inhibition of human recombinant TCPTP after 30 mins by spectrophotometry
T1 sequence (P17706 whole entry): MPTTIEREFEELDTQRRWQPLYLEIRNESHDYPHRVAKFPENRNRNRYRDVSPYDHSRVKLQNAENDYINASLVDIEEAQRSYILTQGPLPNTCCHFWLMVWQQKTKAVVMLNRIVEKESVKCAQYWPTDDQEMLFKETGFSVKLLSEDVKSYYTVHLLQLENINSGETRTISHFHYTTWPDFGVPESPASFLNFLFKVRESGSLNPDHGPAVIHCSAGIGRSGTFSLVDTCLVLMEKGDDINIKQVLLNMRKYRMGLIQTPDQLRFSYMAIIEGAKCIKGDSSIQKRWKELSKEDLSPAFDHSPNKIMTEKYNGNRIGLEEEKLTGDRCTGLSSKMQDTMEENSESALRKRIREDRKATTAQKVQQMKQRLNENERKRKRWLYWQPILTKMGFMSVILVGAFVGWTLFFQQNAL
Summary of the method: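 In-house human recombinant enzyme (40 ng) was preincubated with inhibitor (1% DMSO) for 10 min at 37 °C in 25 mM Hepes pH 7.0 containing 3 mM DTT, 0.15 M NaCl, 1 mM EDTA and 0.01% NP-40. Reaction was started with 2.5 mM pNPP and followed at 405 nm for 30 min at 37 °C, then quenched with NaOH. Activity came from a p-nitrophenol standard curve.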

[2] = target: Receptor-type tyrosine-protein phosphatase F (Homo sapiens, UniProt P10586)
[3] = target: T2, Tyrosine-protein phosphatase non-receptor type 1 (Homo sapiens, UniProt P18031)
T2 sequence (P18031 whole entry): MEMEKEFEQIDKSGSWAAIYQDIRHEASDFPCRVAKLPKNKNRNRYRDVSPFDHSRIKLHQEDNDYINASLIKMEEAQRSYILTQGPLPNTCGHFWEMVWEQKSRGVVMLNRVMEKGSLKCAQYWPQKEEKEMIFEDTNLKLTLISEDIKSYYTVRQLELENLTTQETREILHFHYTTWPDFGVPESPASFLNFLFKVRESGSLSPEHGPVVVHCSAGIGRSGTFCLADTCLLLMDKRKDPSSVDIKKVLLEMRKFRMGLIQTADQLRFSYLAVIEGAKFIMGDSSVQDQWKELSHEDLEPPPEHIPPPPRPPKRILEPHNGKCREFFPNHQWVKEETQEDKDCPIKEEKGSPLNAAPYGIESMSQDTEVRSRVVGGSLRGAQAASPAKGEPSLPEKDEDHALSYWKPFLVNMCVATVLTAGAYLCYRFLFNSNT

[4] = tested on: Mus musculus; experiment: Antidiabetic activity in ob/ob mouse assessed as decrease in body weight at 10 mg/kg, po measured on day 15; type: functional, organism-based; design: dose 10 mg/kg
[5] = tested on: Mus musculus; experiment: Antidiabetic activity in ob/ob mouse assessed as reduction in fed-state whole blood glucose at 10 mg/kg, po measured on day 7; type: functional, organism-based; design: dose 10 mg/kg
[6] = tested on: Mus musculus; experiment: Antidiabetic activity in ob/ob mouse assessed as whole blood glucose at 10 mg/kg, po measured on day 10 (reference value: 139 +/- 8 mg/dL)
[7] = tested on: Mus musculus; experiment: Antidiabetic activity in ob/ob mouse assessed as fasting plasma glucose at 10 mg/kg, ip measured on day 14 (RVb = 194 +/- 17 mg/dL); type: functional; details: route intraperitoneal
[8] = tested on: Mus musculus; experiment: Antidiabetic activity in ob/ob mouse assessed as plasma cholesterol level at 10 mg/kg, ip measured on day 14 (RVb = 193 +/- 4 mg/dL); type: functional; details: route intraperitoneal
[9] = tested on: Mus musculus; experiment: Antidiabetic activity in ob/ob mouse assessed as whole blood glucose at 10 mg/kg, ip measured on day 10 (reference value: 138 +/- 8 mg/dL); type: functional; details: route intraperitoneal
[10] = species on record: Mus musculus; details: Plasma, 10 mg/kg
[11] = species on record: Mus musculus; details: 10 mg/kg
[12] = species on record: Mus musculus; details: Blood, 10 mg/kg
[13] = tested on: Mus musculus; experiment: Antidiabetic activity in ob/ob mouse assessed as fasting plasma glucose at 10 mg/kg measured on day 14 (RVb = 194 +/- 17 mg/dL)

Sequence of Receptor-type tyrosine-protein phosphatase F (P10586 whole entry): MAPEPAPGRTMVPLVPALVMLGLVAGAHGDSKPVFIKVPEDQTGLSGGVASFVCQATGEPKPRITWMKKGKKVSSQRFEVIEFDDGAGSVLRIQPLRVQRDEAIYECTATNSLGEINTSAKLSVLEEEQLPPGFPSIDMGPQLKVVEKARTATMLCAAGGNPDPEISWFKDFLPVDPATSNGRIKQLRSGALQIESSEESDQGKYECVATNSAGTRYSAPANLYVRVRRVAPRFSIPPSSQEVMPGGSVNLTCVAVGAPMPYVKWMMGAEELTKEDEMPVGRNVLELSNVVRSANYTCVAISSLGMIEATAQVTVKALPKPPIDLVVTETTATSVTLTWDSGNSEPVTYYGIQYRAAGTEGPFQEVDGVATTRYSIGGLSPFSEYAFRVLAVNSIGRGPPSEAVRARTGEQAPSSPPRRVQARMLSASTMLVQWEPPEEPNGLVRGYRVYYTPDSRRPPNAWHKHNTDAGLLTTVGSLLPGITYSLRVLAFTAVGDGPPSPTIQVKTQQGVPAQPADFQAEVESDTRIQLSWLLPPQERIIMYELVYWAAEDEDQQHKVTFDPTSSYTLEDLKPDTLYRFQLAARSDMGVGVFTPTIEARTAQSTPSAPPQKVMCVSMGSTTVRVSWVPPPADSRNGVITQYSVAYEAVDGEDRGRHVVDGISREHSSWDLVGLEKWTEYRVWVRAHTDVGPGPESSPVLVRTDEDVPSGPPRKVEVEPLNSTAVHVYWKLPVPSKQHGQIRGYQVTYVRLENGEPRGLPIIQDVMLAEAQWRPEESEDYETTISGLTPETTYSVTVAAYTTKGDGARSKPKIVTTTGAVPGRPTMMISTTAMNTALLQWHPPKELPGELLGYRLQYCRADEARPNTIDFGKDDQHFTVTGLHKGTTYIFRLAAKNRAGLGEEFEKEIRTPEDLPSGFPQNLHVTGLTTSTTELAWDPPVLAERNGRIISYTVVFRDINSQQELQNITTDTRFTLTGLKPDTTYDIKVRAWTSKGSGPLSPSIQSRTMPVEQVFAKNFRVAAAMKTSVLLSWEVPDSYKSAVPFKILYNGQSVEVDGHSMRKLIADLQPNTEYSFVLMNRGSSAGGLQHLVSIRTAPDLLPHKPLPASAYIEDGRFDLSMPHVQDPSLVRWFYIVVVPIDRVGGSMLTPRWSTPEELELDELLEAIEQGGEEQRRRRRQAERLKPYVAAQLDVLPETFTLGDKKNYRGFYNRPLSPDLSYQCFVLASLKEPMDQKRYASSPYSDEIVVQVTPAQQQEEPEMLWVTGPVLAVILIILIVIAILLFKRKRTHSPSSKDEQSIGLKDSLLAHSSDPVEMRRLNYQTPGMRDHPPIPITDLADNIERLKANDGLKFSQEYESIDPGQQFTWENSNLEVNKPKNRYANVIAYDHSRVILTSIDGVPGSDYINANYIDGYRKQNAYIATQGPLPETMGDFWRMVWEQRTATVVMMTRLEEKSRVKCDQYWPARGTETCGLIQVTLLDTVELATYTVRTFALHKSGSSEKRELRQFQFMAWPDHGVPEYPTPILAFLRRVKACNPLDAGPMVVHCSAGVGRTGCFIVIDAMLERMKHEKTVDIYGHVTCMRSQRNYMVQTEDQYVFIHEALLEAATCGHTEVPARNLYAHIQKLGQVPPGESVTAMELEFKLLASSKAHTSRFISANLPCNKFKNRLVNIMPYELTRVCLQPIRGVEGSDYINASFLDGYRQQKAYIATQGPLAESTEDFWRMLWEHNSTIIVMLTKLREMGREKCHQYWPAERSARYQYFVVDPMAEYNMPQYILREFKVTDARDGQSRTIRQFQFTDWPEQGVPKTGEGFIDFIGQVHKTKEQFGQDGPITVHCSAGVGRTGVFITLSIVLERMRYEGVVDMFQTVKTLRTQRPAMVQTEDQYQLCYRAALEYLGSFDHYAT

SMILES	pIC50 [1]	pIC50 [2]	pIC50 [3]	also measured
O=C(O)/C=C/c1ccc(-c2nc(-c3ccc4oc5c(C(=O)O)cccc5c4c3)cs2)cc1	6.01	5.70	6.21	–
O=C(O)c1ccc(-c2nc(-c3ccc4oc5c(C(=O)O)cccc5c4c3)cs2)cc1	5.68	5.49	6.41	–
O=C(O)c1cccc2c1oc1ccc(-c3csc(-c4ccc(I)cc4)n3)cc12	5.73	–	6.40	–
CN(CCOc1ccc(CC2SC(=O)NC2=O)cc1)c1ccccn1.O=C(O)/C=C\C(=O)O (stereo unspecified) [ROSIGLITAZONE MALEATE]	–	–	–	inhibition [4]: inactive; inhibition [5]: Active; Activity [6]: 90 mg/dL
Cc1ccc(-c2nc(-c3ccc4oc5c(C(=O)O)cccc5c4c3)cs2)cc1	6.14	5.88	6.29	–
O=C(O)/C=C/c1cccc(-c2nc(-c3ccc4oc5c(C(=O)O)cccc5c4c3)cs2)c1	6.10	5.69	6.26	–
Cc1nc(-c2ccc(Cl)cc2)sc1OCCc1cc(C(O)(C(=O)O)C(F)(F)F)ccc1OCc1ccccc1 (stereo unspecified)	–	–	5.49	–
O=C(O)c1cccc2c1oc1ccc(-c3csc(-c4cccc(I)c4)n3)cc12	5.79	5.68	6.37	–

Now from value to compound, other results behind:

pIC50 [1]	pIC50 [2]	pIC50 [3]	SMILES	also measured
6.16	–	6.73	Nc1ccc(-c2nc(-c3ccc4oc5c(C(=O)O)cccc5c4c3)cs2)cc1	–
6.46	5.54	6.70	O=C(O)c1cccc2c1oc1ccc(-c3csc(-c4ccc([N+](=O)[O-])cc4)n3)cc12	–
5.84	5.67	6.73	CC1CN(c2ccc(-c3nc(-c4ccc5oc6c(C(=O)O)cccc6c5c4)cs3)cc2)CC(C)O1 (stereo unspecified)	–
5.69	5.68	6.92	O=C(O)c1cccc2c1oc1ccc(-c3csc(-c4ccc(N5CCCCC5)cc4)n3)cc12	–
5.50	5.45	6.75	O=C(O)c1cccc2c1oc1ccc(-c3csc(-c4cc(Br)c(C(=O)[C@H](Cc5ccccc5)C(=O)O)c(Br)c4)n3)cc12	–
6.02	5.43	6.59	CN(C)c1ccc(-c2nc(-c3ccc4oc5c(C(=O)O)cccc5c4c3)cs2)cc1	–
5.79	5.53	6.55	O=C(O)c1cccc2c1oc1ccc(-c3csc(-c4ccc(N5CCOCC5)cc4)n3)cc12	–
5.78	5.52	7.09	O=C(O)c1cccc2c1oc1ccc(-c3csc(-c4ccc(N5CCCC5)cc4)n3)cc12	Activity [7]: 93 mg/dL; Activity [8]: 138 mg/dL; Activity [9]: 93 mg/dL; inhibition [10]: inactive; inhibition [11]: Active; inhibition [12]: Active; Activity [13]: 124 mg/dL
6.87	6.39	7.42	CCc1cc(C[C@H]2NC(=O)CN(CCCCOc3cccc(O)c3C(=O)OC)C2=O)ccc1N(C(=O)C(=O)O)c1ccccc1C(=O)O [OXALYLAMINOBENZOIC ACID]	pKi [1]: 7.19; pKi [3]: 7.74
